Reference: ChEMBL document CHEMBL3352316, “Optimization of physicochemical properties and safety profile of novel bacterial topoisomerase type II inhibitors (NBTIs) with activity against Pseudomonas aeruginosa” (Bioorg Med Chem, 2014)

Key:
[1] = Partition co-efficient, log D of the compound at pH 7.4 by shake flask method; type: physicochemical; details: buffer
Summary of the method: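 Shake-flask method with 10 mM phosphate buffer pH 7.4 against n-octanol, shaken 1 h at 1200 rpm to equilibrium. Analysis was by LC/UV with MS confirmation.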

[2] = Ratio of fAUC to MIC in Pseudomonas aeruginosa PAO1 in neutropenic mouse thigh infection model at 100 mg/kg/day, ip bid of total 12 doses starting 2 h post infection; details: route intraperitoneal

logD [1]: -0.32 | fAUC/MIC [2]: 12
Structure (SMILES): N[C@@H](Cn1c(=O)cnc2ccc(F)cc21)[C@H]1CC[C@H](NCc2ncc3c(n2)NC(=O)CO3)CC1
